In article PMC9073653 (RSC Advances, 2019):

Legend:
human fibroblasts (HAF) = assay: SRB cytotoxicity assay, human fibroblasts HAF; type: cell-based; settings: Fibroblast, 96 h, read-out: IC50 HAF
LNCaP cells = assay: SRB antiproliferative assay, LNCaP; type: cell-based; settings: Homo sapiens, read-out: IC50 LNCaP
Procedure, shortened: (§1)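 AR-positive human prostate cancer line, tested in vitro for antiproliferative activity by sulforhodamine B (SRB) staining, with IC50 as the read-out.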

DU145 cells [1] = assay: Transwell migration assay; type: cell-based, human; settings: 10 μM, 24 h
[2] = tested on: DU145, PC3 and PC3M cell lines; assay: SRB antiproliferative assay, CRPC cell lines together; type: cell-based, human; settings: across DU145, PC3 and PC3M
DU145 cells [3] = assay: Wound healing migration assay; type: cell-based, human; settings: 10 μM, 24 h
22RV1 cells = assay: SRB antiproliferative assay, 22RV1; type: cell-based; settings: Homo sapiens, 22Rv1, read-out: IC50 22RV1
Procedure, shortened: as §1

[4] = tested on: PARP and CL.PARP in DU145 cells; assay: Western blot of PARP and cleaved PARP; type: cell-based, human
DU145 cells [5] = assay: Cell cycle analysis by PI staining and flow cytometry; type: cell-based, human; settings: 10 μM, 24 h, control 9.66%
DU145 cells [6] = assay: SRB antiproliferative assay, DU145; type: cell-based, human; settings: in DU145 cells
PC3 cells = assay: SRB antiproliferative assay, PC3; type: cell-based, human; settings: in PC3 cells

**Q.** Which IC50 (human fibroblasts (HAF)) does the source give for C[C@]1([N+](=O)[O-])C(=O)c2ccccc2O[C@@H]1CC(=O)OCc1ccccc1 [Compound 10] here?
**A.** The IC50 was > 100 µM.

**Q.** For C#CCOC(=O)C[C@H]1Oc2ccccc2C(=O)[C@]1(C)[N+](=O)[O-] [Compound 6], which IC50 (human fibroblasts (HAF)) is on record?
**A.** Its IC50 is > 100 µM.

**Q.** Which IC50 (human fibroblasts (HAF)) does the source give for C[C@]1([N+](=O)[O-])C(=O)c2ccccc2O[C@@H]1CC(=O)NC1CCCC1 [Compound 29] here?
**A.** The IC50 was > 100 µM.

**Q.** For C#CCNC(=O)C[C@H]1Oc2ccccc2C(=O)[C@]1(C)[N+](=O)[O-] [Compound 14], which IC50 (human fibroblasts (HAF)) is on record?
**A.** The IC50 was > 100 µM.

**Q.** CC12CC3CC(C)(C1)CC(NC(=O)C[C@H]1Oc4ccccc4C(=O)[C@]1(C)[N+](=O)[O-])(C3)C2 [Compound 32] was tested. Which IC50 (human fibroblasts (HAF)) did it give?
**A.** The IC50 was > 100 µM.

**Q.** For C[C@]1([N+](=O)[O-])C(=O)c2cc(Br)ccc2O[C@@H]1CC(=O)NC12CC3CC(CC(C3)C1)C2 [Compound 38], which IC50 (human fibroblasts (HAF)) is on record?
**A.** Its IC50 is 3.67 ± 0.56 µM.

**Q.** How did the IC50 (human fibroblasts (HAF)) turn out when COc1ccc2c(c1)C(=O)[C@](C)([N+](=O)[O-])[C@@H](CC(=O)NC13CC4CC(CC(C4)C1)C3)O2 [Compound 40] was run?
**A.** Its IC50 is > 100 µM.

**Q.** With C[C@]1([N+](=O)[O-])C(=O)c2cc(Cl)ccc2O[C@@H]1CC(=O)NC12CC3CC(CC(C3)C1)C2 [Compound 37] as the compound, how does the IC50 (human fibroblasts (HAF)) read?
**A.** Its IC50 is > 100 µM.

**Q.** CCCCNC(=O)C[C@H]1Oc2ccccc2C(=O)[C@]1(C)[N+](=O)[O-] [Compound 15] was tested. Which IC50 (human fibroblasts (HAF)) did it give?
**A.** The IC50 was > 100 µM.

**Q.** How did the IC50 (LNCaP cells) turn out when C[C@]1([N+](=O)[O-])C(=O)c2cc(F)ccc2O[C@@H]1CC(=O)NC12CC3CC(CC(C3)C1)C2 [Compound 36] was run?
**A.** The IC50 was 4.4 µM.

**Q.** What about the “migration rate in comparison with control” value (DU145 cells [1]) of the same compound?
**A.** Its value is 23.94%.

**Q.** What about the “times more potent than the positive compound cisplatin” value [2] of the same compound?
**A.** The value was 2.3–19.4 times.

**Q.** And the “cell migration ability, wound healing” value (DU145 cells [3])?
**A.** Its value is “notably inhibited”.

**Q.** What about the IC50 (22RV1 cells) of the same compound?
**A.** Its IC50 is 7.43 µM.

**Q.** And the IC50 (human fibroblasts (HAF))?
**A.** The IC50 was > 100 µM.

**Q.** What about the “expression of PARP and CL.PARP” value [4] of the same compound?
**A.** The value was “promote the PARP to CL. PARP”.

**Q.** What about the “percentage of G2/M phase cells” value (DU145 cells [5]) of the same compound?
**A.** The value was 0%.

**Q.** With C[C@]1([N+](=O)[O-])C(=O)c2ccccc2O[C@@H]1CC(N)=O [Compound 11] as the compound, how does the IC50 (human fibroblasts (HAF)) read?
**A.** The IC50 was > 100 µM.

**Q.** CCCCCCCCNC(=O)C[C@H]1Oc2ccccc2C(=O)[C@]1(C)[N+](=O)[O-] [Compound 17] was tested. Which IC50 (human fibroblasts (HAF)) did it give?
**A.** The IC50 was > 100 µM.

**Q.** CC[C@]1([N+](=O)[O-])C(=O)c2ccccc2O[C@@H]1CC(=O)NC12CC3CC(CC(C3)C1)C2 [Compound 33] was tested. Which IC50 (human fibroblasts (HAF)) did it give?
**A.** Its IC50 is > 100 µM.

**Q.** For CCNC(=O)C[C@H]1Oc2ccccc2C(=O)[C@]1(C)[N+](=O)[O-] [Compound 13], which IC50 (human fibroblasts (HAF)) is on record?
**A.** Its IC50 is > 100 µM.

**Q.** For C[C@]1([N+](=O)[O-])C(=O)c2cccc(F)c2O[C@@H]1CC(=O)NC12CC3CC(CC(C3)C1)C2 [Compound 43], which IC50 (human fibroblasts (HAF)) is on record?
**A.** The IC50 was > 100 µM.

**Q.** For C[C@]1([N+](=O)[O-])C(=O)c2ccc(F)cc2O[C@@H]1CC(=O)NC12CC3CC(CC(C3)C1)C2 [Compound 42], which IC50 (human fibroblasts (HAF)) is on record?
**A.** Its IC50 is > 100 µM.

**Q.** Which IC50 (human fibroblasts (HAF)) does the source give for C[C@]1([N+](=O)[O-])C(=O)c2ccccc2O[C@@H]1CC(=O)Nc1ccccc1 [Compound 20] here?
**A.** Its IC50 is > 100 µM.

**Q.** For C[C@]1([N+](=O)[O-])C(=O)c2ccccc2O[C@@H]1CC(=O)NNc1nc2ccccc2s1 [Compound 26], which IC50 (human fibroblasts (HAF)) is on record?
**A.** The IC50 was > 100 µM.

**Q.** For CC(=O)O[C@@]12CO[C@@H]1C[C@H](O)[C@@]1(C)C(=O)[C@H](O)C3=C(C)[C@@H](OC(=O)[C@H](O)[C@@H](NC(=O)OC(C)(C)C)c4ccccc4)C[C@@](O)([C@@H](OC(=O)c4ccccc4)[C@H]21)C3(C)C [Docetaxel, reference compound], which IC50 (human fibroblasts (HAF)) is on record?
**A.** Its IC50 is 0.157 ± 0.031 µM.

**Q.** With C[C@]1([N+](=O)[O-])C(=O)c2ccccc2O[C@@H]1CC(=O)Nc1nccs1 [Compound 22] as the compound, how does the IC50 (human fibroblasts (HAF)) read?
**A.** The IC50 was > 100 µM.

**Q.** How did the IC50 (human fibroblasts (HAF)) turn out when C[C@]1(N)C(=O)c2cc(F)ccc2O[C@@H]1CC(=O)NC12CC3CC(CC(C3)C1)C2 [Compound 44] was run?
**A.** The IC50 was > 100 µM.

**Q.** For C[C@]1([N+](=O)[O-])C(=O)c2ccccc2O[C@@H]1CC(=O)Nc1ccc2[nH]ccc2c1 [Compound 24], which IC50 (human fibroblasts (HAF)) is on record?
**A.** The IC50 was > 100 µM.

**Q.** C[C@]1([N+](=O)[O-])C(=O)c2ccccc2O[C@@H]1CC(=O)Nc1ncccn1 [Compound 23] was tested. Which IC50 (human fibroblasts (HAF)) did it give?
**A.** The IC50 was > 100 µM.

**Q.** Which IC50 (human fibroblasts (HAF)) does the source give for CN(C(=O)C[C@H]1Oc2ccccc2C(=O)[C@]1(C)[N+](=O)[O-])C1CCCCC1 [Compound 27] here?
**A.** Its IC50 is > 100 µM.

**Q.** C[C@]1([N+](=O)[O-])C(=O)c2ccccc2O[C@@H]1CC(=O)NCC1CCCCC1 [Compound 31] was tested. Which IC50 (human fibroblasts (HAF)) did it give?
**A.** The IC50 was > 100 µM.

**Q.** C[C@]1([N+](=O)[O-])C(=O)c2c(F)cccc2O[C@@H]1CC(=O)NC12CC3CC(CC(C3)C1)C2 [Compound 41] was tested. Which IC50 (human fibroblasts (HAF)) did it give?
**A.** Its IC50 is > 100 µM.

**Q.** How did the IC50 (human fibroblasts (HAF)) turn out when C[C@]1([N+](=O)[O-])C(=O)c2ccccc2O[C@@H]1CC(=O)NCc1ccccc1 [Compound 21] was run?
**A.** Its IC50 is > 100 µM.

**Q.** CN(C)C(=O)C[C@H]1Oc2ccccc2C(=O)[C@]1(C)[N+](=O)[O-] [Compound 28] was tested. Which IC50 (human fibroblasts (HAF)) did it give?
**A.** Its IC50 is > 100 µM.

**Q.** With CNC(=O)C[C@H]1Oc2ccccc2C(=O)[C@]1(C)[N+](=O)[O-] [Compound 12] as the compound, how does the IC50 (human fibroblasts (HAF)) read?
**A.** Its IC50 is > 100 µM.

**Q.** CC(C)(C)NC(=O)C[C@H]1Oc2ccccc2C(=O)[C@]1(C)[N+](=O)[O-] [Compound 16] was tested. Which IC50 (human fibroblasts (HAF)) did it give?
**A.** The IC50 was > 100 µM.

**Q.** For C[C@]1([N+](=O)[O-])C(=O)c2ccccc2O[C@@H]1CC(=O)NC12CC3CC(CC(C3)C1)C2 [Compound 19], which IC50 (human fibroblasts (HAF)) is on record?
**A.** The IC50 was > 100 µM.

**Q.** What about the “more potent antiproliferative activity than cisplatin” value (DU145 cells [6]) of the same compound?
**A.** Its value is 1.6 fold.

**Q.** What about the “more potent antiproliferative activity than cisplatin” value (PC3 cells) of the same compound?
**A.** Its value is 5.9 fold.

**Q.** C[C@]1([N+](=O)[O-])C(=O)c2cc(C(F)(F)F)ccc2O[C@@H]1CC(=O)NC12CC3CC(CC(C3)C1)C2 [Compound 35] was tested. Which IC50 (human fibroblasts (HAF)) did it give?
**A.** Its IC50 is > 100 µM.

**Q.** For CC[C@]1([N+](=O)[O-])C(=O)c2ccccc2O[C@@H]1CC(=O)NC1CCCCC1 [Compound 34], which IC50 (human fibroblasts (HAF)) is on record?
**A.** Its IC50 is > 100 µM.

**Q.** With C[C@]1([N+](=O)[O-])C(=O)c2ccccc2O[C@@H]1CC(=O)NC1CCCCC1 [Compound 18] as the compound, how does the IC50 (human fibroblasts (HAF)) read?
**A.** The IC50 was > 100 µM.
